HDAC3 inhib – HDAC3 deacetylase inhibitors, primary screen, biochemical, fluorescence, cell-free homogeneous | Histone deacetylase 3 (Homo sapiens), O15379 | recombinant HDAC3, fluorogenic peptide/trypsin coupled | inhibition, % at 8.3 µM | actives 0.15% (n = 320,000); in the data active means inhibition above about 26%, passing the limit was not always enough; inconclusive means no clear call, values can overlap the other calls
PfM18AAP inh – PfM18AAP inhibitors, malaria aminopeptidase, primary screen, biochemical, QFRET, recombinant enzyme; M18 aspartyl aminopeptidase (Plasmodium falciparum 3D7); actives 1.2% (n = 290,000); inhibition, % at 7.35 µM; H-Glu-NHMec fluorogenic cleavage;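 active means inhibition above the campaign mean inhibition over all tested compounds plus 3 SD, cut at about 28% in these data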;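 further: 0% = plate median of test compound wells and 100% = 2 mM ZnCl2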
ALR H2O2 inh – inhibitors of human ALR sulfhydryl oxidase, primary screen, biochemical, H2O2 detection, HRP-luminol luminescence, single point; FAD-linked sulfhydryl oxidase ALR (Homo sapiens), P55789; inhibition, % (no concentration beside the values); AID 485317, 2010; actives 3.8% (n = 290,000); purified ALR, DTT oxidation;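 active means mean replicate inhibition above about 79%, with every replicate also reaching it, limit read from the data; inconclusive means only one of the two criteria met; inactive means mean below limit and not every replicate reaching it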
FAS TE block – FAS thioesterase domain inhibitors, primary screen, biochemical, fluorescence intensity, uHTS; Fatty acid synthase (Homo sapiens), P49327; recombinant FAS-TE, OMFH fluorogenic substrate, fluorescence endpoint; inhibition, % at 15 µM; actives 0.67% (n = 360,000);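 active means compounds whose normalised, plate-corrected inhibition of enzyme fluorescence in the single-dose primary screen is 50% or more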;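 further: 0% = DMSO with enzyme and 100% = substrate without enzyme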
Rtt109 HAT inh – inhibitors of C. albicans Rtt109/Vps75 HAT, primary screen, biochemical, ThioGlo CoA-SH fluorescence, plate reader; actives 0.16% (n = 330,000); Histone acetyltransferase RTT109 (Candida albicans (strain SC5314 / ATCC MYA-2876)), …; purified Rtt109/Vps75, 4 h; inhibition, % at 34.9 µM;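 active means inhibition of at least 50% in every replicate; inconclusive means best replicate reaches 50% inhibition but some replicates fall short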
Target sequence (Q5AAJ8 whole entry, looked up): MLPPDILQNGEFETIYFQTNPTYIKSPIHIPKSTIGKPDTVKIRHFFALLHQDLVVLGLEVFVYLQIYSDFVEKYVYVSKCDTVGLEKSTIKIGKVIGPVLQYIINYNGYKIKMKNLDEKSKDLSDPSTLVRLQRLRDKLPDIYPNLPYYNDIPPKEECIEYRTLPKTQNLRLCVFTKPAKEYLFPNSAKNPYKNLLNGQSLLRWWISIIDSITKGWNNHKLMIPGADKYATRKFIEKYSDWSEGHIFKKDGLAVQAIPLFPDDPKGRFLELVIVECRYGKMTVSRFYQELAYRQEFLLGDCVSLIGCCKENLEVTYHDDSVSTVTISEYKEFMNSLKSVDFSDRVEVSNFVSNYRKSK
UCH37 DUB inh – inhibitors of human UCH37 deubiquitinase, primary screen, biochemical, Ub-AMC cleavage, fluorescence | Ubiquitin carboxyl-terminal hydrolase isozyme L5 (Homo sapiens), Q9Y5K5 | purified proteasome/UCH37 | inhibition, % (test concentration not listed) | actives 0.33% (n = 330,000);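 active means mean inhibition over replicate wells above about 20%, limit read from the data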;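 further: 0% = compound-free wells with enzyme and 100% = wells lacking proteasome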
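system = Proteasome-associated human UCH37 deubiquitinase | amount = 0.15 nM proteasome as dispensed | medium = pH 7.4 Tris-HCl (50 mM) with ovalbumin, ATP-MgCl2, DTT | incubation = 30 min preincubation with enzyme, 25 min cleavage at room temperature | detection = AMC fluorescence 355/460 nm | read-out basis = percent inhibition | controls = no-proteasome and no-compound wells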
* = called active by the depositor; i = inactive; ? = inconclusive; / = no result shown. Rows were chosen to be rich in hits. Some 4.6% of all compounds tested hit in one or more screens of this group.

SMILES	HDAC3 inhib	PfM18AAP inh	ALR H2O2 inh	FAS TE block	Rtt109 HAT inh	UCH37 DUB inh
O=C(COc1ncnc2cc([N+](=O)[O-])ccc12)NCCc1ccc(Cl)cc1	-1	5	-12	29	-3	2
CNC(=O)c1cc(Nc2nnc(-c3ccc(O)cc3)c3ccccc23)ccc1OC	2	-8	98*	-2	26	-3
COc1ccc(NC(=O)CSc2nnc(Cc3ccc(C)cc3)c(=O)n2N)cc1OC	-11	/	91*	-20	-12	0
CCOc1cc(-c2c(C#N)c(N)nc3c2CCCC3C)ccc1O (centres undefined)	1	6	98*	8	19	-8
O=C(Nc1cccc(F)c1)c1cccnc1N1CCOCC1	-7	1	85*	-6	-6	6
O=C(NCC(c1cccnc1)N1CCOCC1)c1ccc2c(c1)OCO2 (centres undefined)	1	4	/	-11	-2	5
Cc1ccc(C(=O)ON=Cc2c(C)nn(C)c2Cl)cc1	/	/	/	/	/	-2
Cc1oc(-c2ccc(Cl)cc2)nc1CS(=O)CC(=O)NCc1ccc2c(c1)OCO2 (centres undefined)	8	0	58	4	-6	1
Cc1ccc(NC(=O)CN2C(=O)N/C(=C/c3cc(C)n(-c4ccc(C(=O)O)cc4)c3C)C2=O)cc1	/	9	/	2	-7	10
Cc1ccc(/C=C2\SC(N3CCCC3)=NC2=O)cc1	11	9	/	/	/	10
O=C1C(Cl)=C(Nc2ccccc2O)C(=O)N1c1ccccc1	-2	46*	67	-8	1	4
C/C(=N\Nc1cc(N2CCOCC2)ncn1)c1ccc(O)cc1	1	3	97*	-2	5	/
Cc1[nH]ccc(=O)c1OCc1c(Cl)cccc1Cl	-2	2	-1	-8	-1	2
Nc1ccc2nc(SCC(=O)N3CCOCC3)sc2c1	-4	-8	99*	-1	8	3
COc1ccc(NC(=O)CCC(=O)NN=Cc2cccnc2)cc1	/	/	/	/	/	1
Cn1c(C(=O)N2CCCC(Nc3ccc(F)cc3)C2)cc2ccccc21 (centres undefined)	3	0	41	3	2	7
COc1ccc(C2CC(c3ccccc3)=NN2c2ccc(Cl)c(C(=O)O)c2)cc1 (centres undefined)	-164	-13	98*	16	-300	i
Cc1cc(C(=O)CN2C(=O)CCC2=O)c(C)n1Cc1ccccc1	-5	13	94*	0	5	5
CCOc1ccccc1C(=O)NN=Cc1coc2ccc(C)cc2c1=O	/	/	/	/	/	-51
O=C(CN1C(=O)NC2(CCCC2)C1=O)Nc1cc(Cl)ccc1N1CCOCC1	12	/	-1	-7	-3	2
Cc1c(C(=O)NNc2c(Cl)cccc2Cl)n(C)oc1=O	2	8	98*	-5	18	5
O=C(O)c1ccc(N/N=C2/CCSc3ccc(F)cc32)cc1	5	29*	98*	8	10	/
OCCN(CCO)c1ccc2ccccc2c1	-59	-5	98*	-1	3	-398
Cc1cc(C(=O)Nc2nnc(C3CCCCC3)s2)no1	-8	0	86*	-8	-5	7
CCN(C(=O)COC(=O)c1ccc([N+](=O)[O-])o1)C1CCCCC1	6	/	-92	18	1	21*
Cc1ccccc1NC(=O)c1c(C)[nH]c(=S)c(C#N)c1-c1ccc(Cl)cc1	-12	9	10	-4	/	7
CCCCCCC1C(=NO)CCC1C(=O)OC (centres undefined)	/	/	/	/	/	2

Compound activity from PubChem.
